Only some compounds are listed: those with a hit (about 2.2% of all), similar ones and a draw of the others.
RanGTP-Imp inh: inhibitors of RanGTP-importin-beta interaction, primary screen, biochemical, FRET, CFP-Ran, YFP-importin-beta, homogeneous; Ran GTPase (GTP-bound) - importin-beta complex; cell-free CFP-Ran/YFP-importin-beta FRET ratio; inhibition, % (concentration not given with the values); 300,000 compounds, 1.1% hits; AID 2216, 2009;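 active = more than half of the replicate wells show a fall in the fluorescence ratio signal beyond about 16%, limit read from the data, passing the limit was not always enough; inconclusive = exactly half of the replicate wells pass the set limit; inactive = fewer than half of replicates pass the limit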;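 note: 0% = DMSO wells and 100% = Ran loaded with GDP instead of GTP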
14-3-3 Bad inh: inhibitors of 14-3-3 zeta/Bad binding, primary screen, biochemical, TR-FRET, bovine 14-3-3 zeta; TR-FRET 14-3-3zeta/Dy647-pBad peptide displacement, 1 h; inhibition, % at 21.7 µM; 220,000 compounds, 0.71% hits; AID 781, 2007;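 active = inhibition above about 70%, limit read from the data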;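 note: 0% = full 14-3-3 plus peptide FRET controls and 100% = background without 14-3-3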
Tb hexokinase: Trypanosoma brucei hexokinase 1 inhibitors, primary screen, biochemical, G6PDH-coupled NADH absorbance, MLSCN library | hexokinase 1 [Trypanosoma brucei] | recombinant TbHK1, G6PDH-coupled NADH A340 | inhibition, % at 10 µM | 220,000 compounds, 0.11% hits;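 active = inhibition of 50% or more in the single-dose primary screen; inactive = inhibition below 50%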
Runt-SMMHC FRET: inhibitors of RUNX1 Runt–CBFb-SMMHC binding, primary screen, biochemical, FRET, Cerulean-Runt, Venus-CBFb-SMMHC, uHTS | inhibition, % at 20 µM | AID 1434, 2008 | 220,000 compounds, 0.74% hits | Runt-related transcription factor 1 (Homo sapiens) + Core-binding factor subunit beta … | Cerulean-Runt/Venus-CBFb-SMMHC FRET ratio 530/480, 1 h;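 active = mean inhibition across duplicate retests at 20 µM reaching about 50%, limit read from the data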;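 note: 0% = DMSO wells and 100% = wells with excess untagged CBFb-SMMHC; inhibitors lower the FRET ratio by blocking Runt binding to CBFb-SMMHC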
Target sequence (Q01196 whole entry, looked up): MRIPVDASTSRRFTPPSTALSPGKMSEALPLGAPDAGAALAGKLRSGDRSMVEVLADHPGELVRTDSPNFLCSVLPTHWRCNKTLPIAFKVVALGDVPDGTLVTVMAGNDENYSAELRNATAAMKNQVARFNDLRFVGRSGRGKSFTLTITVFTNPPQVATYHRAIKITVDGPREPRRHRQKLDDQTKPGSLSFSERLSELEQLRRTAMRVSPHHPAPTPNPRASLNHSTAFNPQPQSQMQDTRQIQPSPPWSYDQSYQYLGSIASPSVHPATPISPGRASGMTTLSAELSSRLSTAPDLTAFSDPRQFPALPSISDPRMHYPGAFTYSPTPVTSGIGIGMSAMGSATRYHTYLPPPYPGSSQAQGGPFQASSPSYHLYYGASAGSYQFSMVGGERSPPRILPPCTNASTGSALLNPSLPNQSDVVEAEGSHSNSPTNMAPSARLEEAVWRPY
Target sequence (Q13951 whole entry, looked up): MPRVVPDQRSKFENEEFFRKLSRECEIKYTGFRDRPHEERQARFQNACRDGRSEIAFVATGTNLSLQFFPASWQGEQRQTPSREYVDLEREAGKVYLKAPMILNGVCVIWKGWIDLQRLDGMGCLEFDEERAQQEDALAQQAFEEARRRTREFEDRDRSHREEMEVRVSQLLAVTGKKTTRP
Runt-CBFb FRET: inhibitors of RUNX1 Runt–CBFb binding, primary screen, biochemical, FRET, Cerulean-Runt, Venus-CBFb, uHTS; Cerulean-Runt/Venus-CBFb FRET ratio 530/480, 1 h; inhibition, % at 20 µM; 220,000 compounds, 0.46% hits; AID 1496, 2009;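 active = inhibition over about 50% at 20 µM in the single-dose screen, limit read from the data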;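 note: 0% = DMSO wells and 100% = excess unlabeled CBFb competitor control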
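Measured by: fluorescence energy transfer, 422 nm excitation, 530/480 nm emission; Assay system: Cerulean-Runt domain; Medium: Tris pH 7.5 buffer with BSA; Measure: loss of energy transfer signal; Controls: 5 µM unlabeled CBFb as full-inhibition high control; Incubation: protein complex preformed 1 h, compound exposure 1 h, room temperature, dark.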
Hck Nef HTS: inhibitors of Nef-activated human Hck kinase, primary screen, biochemical, Z-Lyte FRET, 384-well, Hck-YEEI; 220,000 compounds, 0.68% hits; Tyrosine-protein kinase HCK (Homo sapiens), P08631; AID 463187, 2010; inhibition, % at 20 µM; Recombinant Hck-YEEI plus Nef, Z-Lyte FRET kinase assay;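 active = Hck-Nef kinase inhibition above about 50%, limit read from the data; inactive = inhibition below that limit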;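 note: 0% = DMSO with Hck plus Nef and 100% = Hck alone without Nef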
Runt-CBFb TRFRET: inhibitors of RUNX1 Runt–CBFb binding, biochemical, TR-FRET; shares compounds with Runt-CBFb FRET; TR-FRET RUNX1 Runt domain-CBFb binding; inhibition, % at 20 µM; 480 compounds, 20% hits; in the data active = inhibition above about 40%
YIC counter: YIC intramolecular FRET probe signal interference, dose response, counter-screen for RanGTP-importin-beta inhibitor project, biochemical, fluorescence FRET. 1,000 compounds, 40% hits. shares compounds with RanGTP-Imp inh. IC50, µM. Purified YIC probe, intramolecular FRET ratio YFP/CFP;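 active = fitted half-maximal inhibitory concentration no more than tenfold above the top dose tested; inconclusive = flat fit with 30 to 70% activity, or poor fit; inactive = half-maximal concentration beyond tenfold above the top dose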
Hck-Nef confirm: retest of Hck:Nef kinase inhibitor hits, confirmation, biochemical, Z-Lyte FRET, 384-well, p-Tyr peptide counterscreen | shares compounds with Hck Nef HTS | Recombinant Hck-YEEI:Nef, Z-Lyte FRET kinase assay | calls only at 10 µM | 1,300 compounds, 28% hits;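 active = average inhibition of at least 50%, with Z-scores no higher than 3 in both the phospho-tyrosine peptide and fluorescence counterscreens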
* = called active by the depositor; i = inactive; ? = inconclusive; / = no result shown; + = active, no number; [ ] = remark or other dose.

SMILES	RanGTP-Imp inh	14-3-3 Bad inh	Tb hexokinase	Runt-SMMHC FRET	Runt-CBFb FRET	Hck Nef HTS	Runt-CBFb TRFRET	others
CCN1CCN(Cc2c(O)c(Cl)cc3c(C)cc(=O)oc23)CC1	27.0*	-0.4	-16.9	167.9*	93.9*	149.2*	18.1	YIC counter=38.8*
Cc1ccc2nc(N3CCN(C(=O)c4cccs4)CC3)c(C#N)cc2c1	18.5*	/	-0.8	123.7*	56.4*	3.8	-29.6	YIC counter=16*
Cc1nc2[nH]c(=O)c3c(n2n1)NC1=C(C(=O)CC(C)(C)C1)C3c1ccc(F)cc1 (stereo not given)	35.1*	-6.2	-19.7	100.4*	80.5*	1.3	-5.7	YIC counter=4.07*
COc1cc(C2C3=C(CC(C)(C)CC3=O)Nc3c2c(=O)[nH]c(=O)n3Cc2ccccc2)ccc1O (stereo not given)	?	-2.9	-3.5	115.3*	76.0*	4.0	5.9
CCn1c(C)c(C(C)=O)c(N2CCN(c3ccccn3)CC2)nc1=S	45.3*	16.3	-15.2	99.9*	51.8*	-8.4	-4.2
COc1ccc(Cn2c3nc4ccccc4nc3c3c(=O)n(Cc4ccco4)c(C)nc32)cc1	/	/	/	47.5	51.8*	/	-29.2
COc1ccccc1N1CCN(Cc2ccsc2)CC1	6.5	68.8	6.1	1.3	54.0*	3.2	-5.9
CCC(C)[C@H](NC(=O)NC(C)C)C(=O)O (stereo not given in full)	-1.7	0.1	-0.7	1.3	-0.6	-0.1	/
C=CCNC(C(=O)Nc1cccc(OC)c1)c1ccccc1 (stereo not given)	?	-8.0	2.5	-2.7	-0.3	17.0	/
CCCc1cc(=O)oc2c(CN3CCCC3)c(O)ccc12	8.9	/	-26.2	122.1*	54.3*	93.3*	-13.3
Cc1ccc(Nc2cc(C)c3ccc(O)cc3n2)cc1C	9.6	-8.1	-39.6	30.7	14.9	24.5	/
COC(=O)c1cccc(NC(=S)NC(C)C)c1	-1.4	-6.8	-5.9	0.4	-0.2	-4.9	/
CCOc1ccccc1C(=O)N(Cc1sccc1C)C1CCS(=O)(=O)C1 (stereo not given)	2.5	/	/	/	/	/	/
O=C(O)c1ccc(N/N=C/c2ccc(-c3cccc(Cl)c3)o2)cc1	67.6*	-6.8	-11.9	80.3*	58.5*	53.3*	24.9	Hck-Nef confirm=i
COc1c(O)c(O)c2oc(-c3ccccc3)cc(=O)c2c1OC	-2.3	-1.8	-14.0	52.8*	57.6*	66.3*	64.8*	Hck-Nef confirm=+
CCCC1C(C#N)=C(N)Oc2cc(C)n(C)c(=O)c21 (stereo not given)	18.0*	5.5	3.9	96.9*	94.9*	5.0	63.0*	YIC counter=>50
Cc1nnnn1CC(=O)Nc1ccccc1[N+](=O)[O-]	-2.7	-2.8	-4.1	5.1	-2.3	3.1	/
CCCn1c(=N)c(C(=O)NCc2ccc3c(c2)OCO3)cc2c(=O)n3cccc(C)c3nc21	40.2*	-7.9	-8.6	99.3*	71.0*	6.4	-23.6	YIC counter=14.6*
CCOc1ccc2[nH]c(C)c(CN3CCOCC3)c(=O)c2c1	6.0	-16.7	-23.2	1.8	-1.5	-0.4	/
Nc1nc2ccc(S(=O)(=O)N3CCCCC3)cc2s1	-4.6	-2.8	7.1	55.6	56.5*	-1.3	6.4
COc1ccc(C2CC(=O)N3CN(c4ccc(C)c(Cl)c4)CSC3=C2C#N)cc1OC (stereo not given)	-1.1	-5.2	-28.1	100.4*	59.0*	0.1	-24.0
COc1ccc2cc(-c3nc4ccccc4n3C)c(=O)oc2c1	43.6*	5.4	-33.2	127.1*	59.5*	1.5	24.3	YIC counter=11*
COc1ccccc1N1CCN(Cc2c[nH]c3ccccc23)CC1	2.6	-19.6	-2.9	3.8	-2.6	12.5	/
CCOC(=O)c1sc(Nc2nc3c(OC)cccc3s2)nc1C	2.1	-0.4	-9.3	81.7*	84.1*	66.6*	4.7	Hck-Nef confirm=i
Cc1nn(-c2ccc(Cl)cc2)c(=O)c2ccccc12	-1.5	-9.7	-3.9	5.0	1.6	10.2	/
SMILES	RanGTP-Imp inh	14-3-3 Bad inh	Tb hexokinase	Runt-SMMHC FRET	Runt-CBFb FRET	Hck Nef HTS	Runt-CBFb TRFRET	others
O=C(Nn1c(=S)[nH]c2ccccc2c1=O)c1ccncc1	-2.9	8.3	-10.5	2.2	-2.0	-0.2	/
COc1cc(SC)ccc1C(=O)N(CC(=O)Nc1ccccc1Br)Cc1ccco1	2.5	/	/	/	/	/	/
CCOc1ncccc1C(=O)N1CCN(c2cc(Cl)ccc2C)CC1	-2.2	-9.9	-11.1	-5.0	-4.4	21.5	/
O=C(NNC(=O)c1cccs1)c1ccc(Cl)c(Cl)c1	2.4	-10.6	-5.5	3.3	-1.1	0.8	/
O=C(COc1cc(Cl)c(Cl)cc1Cl)Nn1cnnc1	0.5	3.7	2.3	-2.3	0.4	0.2	/
COc1ccc(C(=O)c2cc3ccc(O)cc3oc2=O)cc1	48.0*	30.7	-13.5	88.2*	88.0*	31.0	17.4	YIC counter=15.2*
O=C1Nc2ccccc2S/C1=C/NCc1ccccc1Cl	0.2	-5.8	-5.7	25.8	59.3*	29.3	13.9
NS(=O)(=O)c1ccc(N/C=C\C(=O)c2ccc3ccccc3c2)cc1	-3.0	48.5	-20.3	-62.3	50.3*	7.7	43.8*
Cc1cccc(C)c1NC(=S)/C(=C(\[O-])c1cccs1)[n+]1ccccc1	-5.7	4.6	-36.7	-2.2	4.3	2.4	/
COc1ccc(CN(C(=O)c2ccccc2Br)C2CCS(=O)(=O)C2)cc1 (stereo not given)	-1.1	/	/	/	/	/	/
S=C1NC2=C(CCCC2=C2SCCCS2)C(c2ccccc2)N1 (stereo not given)	-2.0	-6.7	-13.5	-3.9	-6.4	-6.9	/
O=C(O)CN1C(=O)/C(=C/c2ccc(SCc3ccccc3)o2)SC1=S	/	5.8	0.5	31.5	70.5*	73.5*	3.6	Hck-Nef confirm=i
